# Data reported in paper PMC8842656 (Journal of Experimental Pharmacology, 2022).
# Where two headings read alike, the source gives them in different places.
# What was measured:
# Sprague-Dawley (SD) rats [1] = test: 5-day maximum tolerated dose; assay type: in vivo, rat
# How it was run: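 Thirty Sprague-Dawley rats, 60–65 days old (276–300 g), viral-antibody free, formed 5 groups of 3 males and 3 females. They received 2% carboxymethylcellulose vehicle or test compound suspended in it at 50, 100, 500 or 1000 mg/kg/day by oral gavage once daily for 5 days. Mortality, body weight and food intake were monitored. Terminal hematology, clinical chemistry and necropsy followed, with control and high-dose organs sectioned. Two-tailed Student's t-test, p<0.05.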
# Sprague-Dawley (SD) rats [2] = test: 28-day toxicology evaluation within long-term PK study, oral gavage once daily; assay type: in vivo, rat; details: 100 mg/kg/day oral
# How it was run: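 Male and female Sprague-Dawley rats, 6–8 weeks old (250–350 g), 3+3 per group, received 2% carboxymethylcellulose vehicle or test compound suspended in it at 100 mg/kg/day by oral gavage for 28 days. Adverse events, body weight and daily food intake were tracked. Terminal hematology and serum biochemistry, gross necropsy, and histopathology of heart, lungs, liver, kidney, spleen and colon followed. Two-tailed Student's t-test versus vehicle, p<0.05.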
# Long-term = assay type: in vivo, rat; details: 100 mg/kg/day oral, day 28
# How it was run: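 Sprague-Dawley rats (3 males and 3 females) were dosed with test compound by oral gavage at 100 mg/kg/day for 28 days, suspended in 2% carboxymethylcellulose. On day 28 the animals were anesthetized and blood was sampled from 5 min to 24 h after dosing. Compound was quantified by LC/MS/MS, and Cmax and Tmax were taken from the mean (n=6) concentration-time profile.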
# [3] = Single dose pharmacokinetic study, oral gavage, blood by LC/MS/MS; assay type: in vivo, rat
# How it was run: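 Two groups of 6 Sprague-Dawley rats (3 males and 3 females each), 6–8 weeks old, received a single oral gavage of test compound at 500 or 1000 mg/kg, suspended in 2% carboxymethylcellulose. Blood was drawn at 5, 10, 15, 30, 45 min and 1, 2, 4, 6, 24 h. Compound was measured by LC/MS/MS, and t1/2, Tmax and Cmax were derived from mean (n=6) profiles.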
# [4] = 500 mg/kg oral and 20 mg/kg i.v., blood at 2 and 6 hours; cited from earlier work
# [5] = tested on: LPS-induced experimental periodontal disease; details: rats, oral, 28 days, doses 0, 1, 5, 10 and 30 mg/kg; cited from earlier work
# [6] = oral dose of 2g/kg; cited from earlier work
# [7] = humans, cited from earlier work
# [8] = 50-1000 mg/kg/day oral, 5 days, both sexes
# [9] = 28-Day PK Study, compared to placebo-treated controls
compound,measurement,setting,value
O=C(/C=C/c1ccc(O)cc1)C(C(=O)/C=C/c1ccc(O)cc1)C(=O)Nc1ccccc1 [CMC2.24],Daily food consumption and adverse events,Sprague-Dawley (SD) rats [1]; [8],no difference
same,Mean body weight vs placebo treated controls,Sprague-Dawley (SD) rats [1]; [8],did not show significant differences
same,Highest dose found safe (MTD not demonstrated),"Sprague-Dawley (SD) rats [1]; oral, one week of treatment",≥ 1000 mg/kg
same,Adverse events,Sprague-Dawley (SD) rats [2]; 28 days,no adverse events were reported
same,Mean body weight vs placebo treated controls,"Sprague-Dawley (SD) rats [2]; 28 days, both sexes",no significant differences
same,Hematological & Serological parameters,Sprague-Dawley (SD) rats [2]; [9],No change observed
same,"Histology of organs (Heart, Lungs, Spleen, Liver, Kidney, Colon)",Sprague-Dawley (SD) rats [2]; [9],Normal Histology Observed
same,Peak blood concentration (Cmax),Long-term,0.2 ng/mL
same,Tmax,Long-term,4 h
same,Serum half-life,[3]; oral administration,10 h
same,Cmax in blood,[3]; single oral dose 500 mg/kg,8 ng/mL
same,Tmax,[3]; single oral dose 500 mg/kg,0.75 h
same,Cmax in blood,[3]; single oral dose 1000 mg/kg,6.7 ng/mL
same,Tmax,[3]; single oral dose 1000 mg/kg,0.75 h
same,Bioavailability based on blood analysis,[4],poor bioavailability
same,Minimum effective dose to inhibit inflammation and alveolar bone resorption,[5],1 mg/kg/day
"COc1cc(C=CC(=O)CC(=O)C=Cc2ccc(O)c(OC)c2)ccc1O [curcumin, 1,7-bis-(4-hydroxy-3-methoxyphenyl)-1,6-heptadiene-3,5-dione]",Cmax,[6],1350 ± 230 ng/mL
same,Time of Cmax,[6],0.75 h
same,Cmax in serum,[7]; oral dose of 10 g/kg,50.5 ng/mL
same,Time of Cmax,[7]; oral dose of 10 g/kg,4 h
same,Cmax in serum,[7]; oral dose of 12 g/kg,57.6 ng/mL
same,Time of Cmax,[7]; oral dose of 12 g/kg,2 h
